The values below come from PubChem BioAssay.

The nature of experiment [1]: S. cerevisiae growth inhibition in permissive medium (OD615), pilot counter-assay for S. cerevisiae lifespan shortening project, permissive growth control (AID 705;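 active = growth inhibition above 25% in both replicates, a cutoff set 3 SD above the mean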). The following applies: OD615, 24 h, at 10 µM, hits give high values. The gist of the method:
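System – S. cerevisiae with engineered DeaD lifespan system · Buffer or medium – SC raffinose/galactose permissive medium · Schedule – cells pre-grown 4 h, then 24 h compound exposure, 30 °C humidified · Technique – culture turbidity as optical density at 615 nm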

The nature of experiment [2]: S. cerevisiae growth inhibition in restrictive medium, OD615, pilot screen, restrictive growth control, yeast lifespan reduction project (AID 706;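 active = growth inhibition above a set limit, 3 SD over mean compound inhibition, in both replicates, cut at about 43% in these data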;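 also: modified DeaD lifespan yeast strain shifted to restrictive glucose medium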). The following applies: OD615, 48 h, at 10 µM, hits give high values. The method, boiled down:
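Material: engineered S. cerevisiae DeaD strain / Medium: glucose-based CSMM-D restrictive medium / Compound: single dose of 10 µM compound final, 0.25% DMSO / Timing: 4 h pre-incubation, 48 h exposure at 30 °C / Technique: OD615 absorbance reading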

A short description of experiment [3]: doxorubicin toxicity protection in MRP-1 cells – H69AR cells, CellTiter-Glo, duplicate, MRP-1 activator project, pilot screen (AID 807).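 Also: compound pretreatment 18-22 h then 72 h combined with doxorubicin; 0% = doxorubicin alone and 100% = vehicle without doxorubicin.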 The following applies: H69AR viability with doxorubicin, CellTiter-Glo luminescence; at 10 µM; hits give high values.
A short description of experiment [4]: viability of HCT116 without oncogenic beta-catenin – human colon tumor cells, pilot screen (AID 823;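 active = cell viability at or below a set limit in both duplicate runs, the limit being the all-compound median minus 4 SD, cut at about 23% in these data, passing the limit was not always enough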;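 also: 0% = wells killed by 20 µM Hyamine and 100% = untreated DMSO cell wells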). The following applies: HCT116 beta-catenin knockout viability, CellTiter-Glo, 60 h; at 10 µM; hits give low values.
A short description of experiment [5]: viability of PTEN-null HCT116 cells – cell-based, HCT116 clonal line, CellTiter-Glo, pilot screen (AID 824;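 active = viability at or below 27.92% in each of two runs, the all-compound median minus 4 SD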;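 also: 0% = 20 µM Hyamine control and 100% = vehicle cell control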). The following applies: HCT116 PTEN-deleted viability, 60 h, at 10 µM, hits give low values.
Experiment [6] in a line: RAM pathway blockade in budding yeast – dse1pr::URA3 reporter, 5-FOA selection, pilot screen (AID 869;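 active = inhibition over a set limit, the all-compound mean plus 3 SD, in both replicate runs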;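 also: 0% = DMSO wells with no growth and 100% = 10 µM 1-NA-PP1 with full growth; RAM network block rescues cells from 5-FOA so hits raise OD615 growth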). The note with it: S. cerevisiae dse1pr::URA3 5-FOA growth, OD615, 2 d; at 10 µM; hits give high values; strain carries analog-sensitive mutant Cbk1 kinase.
Experiment [7] in a line: RAM signaling pathway blockade in yeast – S. cerevisiae, Pdr1DBD-CYC8 efflux-inhibited sensitized strain, primary screen (AID 1298;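 active = RAM network inhibition above 8.4% in each of two replicates, 3 SD over the compound average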;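 also: 0% = DMSO untreated cells without growth and 100% = 10 µM 1-NA-PP1 full growth; higher means more yeast growth rescued from 5-FOA killing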). The note with it: S. cerevisiae cbk1-as DSE1-URA3 strain, 5-FOA growth OD615, 2 d; at 50 µM; hits give high values.

SMILES strings stand for the structures. A number with no mark means an inactive call. Results filed as inconclusive are left out. Calls of active or inactive are those of the source.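 The calls were made as follows, unless noted: active = viability increase at or above a cutoff of the median across tested compounds plus 3 SD (cut at about 8.5% in these data, passing the limit was not always enough); inconclusive = some gains above the cutoff, reason not given; inactive = the rest.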

Take `Cn1c(SCC(=O)Nc2cc(=O)n(C)c(=O)n2C)nnc1C12CC3CC(CC(C3)C1)C2`: the results for the growth inhibition in experiment [1] and in experiment [2] were 2.36% and 12.8%, respectively. Also, the viability increase in experiment [3] was -4.43%. In addition, the viability in experiment [4] was 88.8%; in experiment [5], 92.7%. In addition, in experiment [6], the inhibition was 2.03%. Also, in experiment [7], the RAM network inhibition is 3.38%.

In the case of `COC(=O)c1c(C)oc2ccc(OC(=O)c3cccs3)cc12`, the figures for the growth inhibition in experiment [1] and in experiment [2] were 4.65% and -15%, respectively. In addition, the viability increase in experiment [3] is 1.81%. For the same compound, the values for the viability in experiment [4] and in experiment [5] were 96.3% and 99.5%, respectively. Also, the inhibition in experiment [6] is 0.81%. In addition, in experiment [7], the RAM network inhibition was 0.1%.

As for `O=C(CN(c1ccc(F)cc1)S(=O)(=O)c1ccc2c(c1)OCCO2)N1CCOCC1`, the growth inhibition was -3.38% in experiment [1] and -12.4% in experiment [2]. Further, the viability increase in experiment [3] was -2.08%. Also, the viability in experiment [4] was 107%; in experiment [5] it was 104%. Also, in experiment [6], the inhibition is 0.625%. For the same compound, in experiment [7], the RAM network inhibition was 2.45%.

Turning to `CCOc1cccc(C(=O)Nc2cccc(-c3nnc(-c4ccccc4)o3)c2)c1`, the growth inhibition in experiment [1] is -8.09%; in experiment [2], 6.69%. Further, in experiment [3], the viability increase was -3%. Besides, the viability is 51.9% in experiment [4] and 48.5% in experiment [5]. For the same compound, in experiment [6], the inhibition is 0.02%. In addition, the RAM network inhibition in experiment [7] is 2.46%.

For `CC1CC(NC(=O)CCn2c(=O)oc3ccccc32)CC(C)(C)C1` (stereo unspecified), the growth inhibition in experiment [1] is 1.98%; in experiment [2] it was -2.1%. Besides, the viability increase in experiment [3] is -1.55%. Also, the viability was 97.1% in experiment [4] and 102% in experiment [5]. The inhibition in experiment [6] is 1.02%. For the same compound, the RAM network inhibition in experiment [7] was 4.18%.

Regarding `COCCn1c(SCCN2CCOCC2)nc2c1c(=O)[nH]c(=O)n2C`, the growth inhibition in experiment [1] is -0.205%; in experiment [2], -4.84%. In experiment [3], the viability increase was 0.95%. Besides, the results for the viability in experiment [4] and in experiment [5] were 104% and 101%, respectively. Moreover, the inhibition in experiment [6] was 1.45%. Further, in experiment [7], the RAM network inhibition was 5.47%.

On to `CC(C)(C)SCCNS(=O)(=O)c1ccc(F)cc1`, for which the growth inhibition in experiment [1] was -4.57%; in experiment [2], 3.38%. Moreover, in experiment [3], the viability increase is 0.35%. In addition, the viability in experiment [4] was 94.2%; in experiment [5], 89.5%. The inhibition in experiment [6] was 0.725%. In experiment [7], the RAM network inhibition was 0.56%.

On to `C=C(C)Cn1c(C2CC(=O)N(c3ccccc3F)C2)nc2ccccc21` (stereo unspecified), for which the growth inhibition in experiment [1] was -9.62%; in experiment [2] it was -5.32%. The viability increase in experiment [3] is -2.5%. Moreover, the viability in experiment [4] is 100%; in experiment [5], 105%. Besides, the inhibition in experiment [6] is 0.42%. In experiment [7], the RAM network inhibition is 1.56%.

As for `CCc1ccc(-c2nc(C(N)=O)c3[nH]c(=O)n(-c4ccccc4OC)c3n2)cc1`, the results for the growth inhibition in experiment [1] and in experiment [2] were -5.67% and -2.13%, respectively. In addition, the viability increase in experiment [3] was -8.43%. Moreover, the viability is 15.6% (active) in experiment [4] and 24% (active) in experiment [5]. Further, the inhibition in experiment [6] was 2.18%. Besides, the RAM network inhibition in experiment [7] is 10.7%.

For `CCN1CCN(Cc2ccc(NC(=O)CC3Oc4ccc(C)cc4NC3=O)cc2)CC1` (stereo unspecified), the growth inhibition in experiment [1] is -3.29%; in experiment [2] it was 1.68%. The viability increase in experiment [3] was -0.91%. Also, the viability in experiment [4] is 93%; in experiment [5], 101%. Besides, the inhibition in experiment [6] was 0.29%. For the same compound, in experiment [7], the RAM network inhibition is 2.33%.

Take `Cc1nnc(SCC(=O)Nc2ccc3c(c2)COC3=O)n1-c1ccccc1`: the growth inhibition in experiment [1] is -9.99%; in experiment [2], 0.555%. Moreover, the viability increase in experiment [3] was -0.13%. Also, the viability in experiment [4] was 98.8%; in experiment [5] it was 92.8%. Moreover, the inhibition in experiment [6] is 3.27%. Moreover, the RAM network inhibition in experiment [7] was 1.16%.

Take `CN1CCN(CCNC(=O)c2cc3c(=O)n(C)c4ccccc4c3n2C)CC1`: the growth inhibition in experiment [1] was -12.9%; in experiment [2], -20%. Besides, in experiment [3], the viability increase was -4.6%. Also, the viability is 82.3% in experiment [4] and 81.3% in experiment [5]. The inhibition in experiment [6] was 0.755%. In experiment [7], the RAM network inhibition is 1.04%.

For the compound `O=C(OCCCCN1C(=O)c2ccccc2C1=O)c1ccc(S(=O)(=O)N2CCCC2)cc1`, the values for the growth inhibition in experiment [1] and in experiment [2] were -11.7% and -0.405%, respectively. Besides, in experiment [3], the viability increase was 0.28%. The viability in experiment [4] was 101%; in experiment [5] it was 100%. Moreover, in experiment [6], the inhibition is 1.85%. The RAM network inhibition in experiment [7] is 4.52%.

For the compound `CSc1nc2ccc(NS(=O)(=O)c3ccc4c(c3)OCCO4)cc2s1`, the figures for the growth inhibition in experiment [1] and in experiment [2] were 0.175% and 0.53%, respectively. Further, the viability increase in experiment [3] was 0.31%. In addition, the viability was 90.8% in experiment [4] and 88.4% in experiment [5]. Moreover, in experiment [6], the inhibition is 0.865%. Also, in experiment [7], the RAM network inhibition was 5.46%.

In the case of `CCCC(=O)N1CCN(C2=NS(=O)(=O)c3ccccc32)CC1`, the growth inhibition in experiment [1] is -0.28%; in experiment [2], 12.9%. Also, the viability increase in experiment [3] was -0.68%. In addition, the values for the viability in experiment [4] and in experiment [5] were 103% and 98.5%, respectively. Moreover, in experiment [6], the inhibition was -0.175%. In addition, in experiment [7], the RAM network inhibition is 3.82%.

Consider `CCN1c2ccccc2NC2C1C(C(C)=O)C(=O)N2c1ccc(Cl)cc1` (stereo unspecified), for which the growth inhibition in experiment [1] is -2.96%; in experiment [2] it was -9.21%. Moreover, in experiment [3], the viability increase was -5.03%. The values for the viability in experiment [4] and in experiment [5] were 84.3% and 72.2%, respectively. Further, the inhibition in experiment [6] is 1.32%. In experiment [7], the RAM network inhibition is 5.6%.

In the case of `CCCOc1ccc(C(=O)NCc2ccco2)cc1`, the growth inhibition in experiment [1] was -13.1%; in experiment [2] it was -4.49%. Besides, the viability increase in experiment [3] is -1.42%. Also, the viability in experiment [4] is 98%; in experiment [5], 93.5%. The inhibition in experiment [6] was 0.43%. In addition, the RAM network inhibition in experiment [7] was 2.65%.

With `CCN(CC)c1cccc(OC2=NS(=O)(=O)c3ccccc32)c1`, the growth inhibition in experiment [1] is -1.53%; in experiment [2], 0.2%. In addition, in experiment [3], the viability increase was -1.25%. In addition, the figures for the viability in experiment [4] and in experiment [5] were 99.1% and 97.8%, respectively. For the same compound, in experiment [6], the inhibition was 1.63%. For the same compound, the RAM network inhibition in experiment [7] was 5.72%.
